One data set has as its system Mus musculus. Nature of the data set: Antinociceptive activity in ddY mouse at 100 mg/kg, po by formalin test. Format: functional.
Data set [1] can be described thus: Inhibition of N-type calcium channel in human IMR-32 cells by FLIPR calcium imaging assay. The format is cell-based. An outline of the steps: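 FLIPR calcium imaging in IMR-32 human neuroblastoma cells with nitrendipine present to block endogenous L-type channels; IC50 determined in duplicate in one experiment, advanced compounds tested in several repeat assays.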

The target of a further data set is Cytochrome P450 2D6 (Homo sapiens, UniProt P10635). Description: Inhibition of CYP2D6 (unknown origin) by fluorescence-based assay.
In data set [2] the target is T1, CYP3A4 (Homo sapiens, UniProt P08684). Nature of the data set: Reversible inhibition of CYP3A4 in human liver microsomes assessed as residual enzyme activity using midazolam as substrate by fluorescence-based assay. The conditions noted are these: probe midazolam. (Liver microsomes are a subcellular fraction often used to study metabolism.)
Data set [3] addresses T1, CYP3A4. Nature of the data set: Time-dependent inhibition of CYP3A4 in human liver microsomes assessed as residual enzyme activity using midazolam as substrate preincubated for 30 mins by fluorescence-based assay. The settings on record: probe midazolam.
Data set [4] in a line: Clearance in human liver microsomes. Format: ADME. The settings on record: read-out: CLH.
Data set [5] has as its target Voltage-gated L-type calcium channel (Homo sapiens, UniProt Q13936+Q13698+Q01668+O60840). Description: Inhibition of L-type calcium channel in human IMR-32 cells by FLIPR calcium imaging assay. Format: cell-based.
For another data set, the target named is Cytochrome P450 2C19 (Homo sapiens, UniProt P33261). Description: Inhibition of CYP2C19 (unknown origin) by fluorescence-based assay. The format is ADME. In short, it runs like this: (§1)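 Fluorescence-based assay with fluorogenic substrate, as for CYP1A2 and 2D6; IC50 determined.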
Another data set concerns Rattus norvegicus. Nature of the data set: Analgesic activity in po dosed Sprague-Dawley rat L5/L6 SNL model assessed as reduction of mechanical allodynia. Format: functional. An outline of the steps:
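Male Sprague-Dawley rats, L5/L6 spinal nerve ligation model; drug suspended/diluted in 0.5% methylcellulose, given orally at 0.3–10 mg/kg (dose as free form).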

The target in a further data set is Cytochrome P450 2C9 (Homo sapiens, UniProt P11712). Description: Inhibition of CYP2C9 (unknown origin) by fluorescence-based assay. The format is ADME. In short, it runs like this:
as §1

A value given as a limit tells only on which side of the number the result lay.

The inhibition in vivo is the percentage by which the read-out fell short of the control. Higher therefore signals strong suppression. In general, IC50 refers to the concentration that gives 50% inhibition. For orientation: ED50 means the dose that gives a 50% effect, or the effect in half of the subjects.

T1 sequence (P08684 whole entry): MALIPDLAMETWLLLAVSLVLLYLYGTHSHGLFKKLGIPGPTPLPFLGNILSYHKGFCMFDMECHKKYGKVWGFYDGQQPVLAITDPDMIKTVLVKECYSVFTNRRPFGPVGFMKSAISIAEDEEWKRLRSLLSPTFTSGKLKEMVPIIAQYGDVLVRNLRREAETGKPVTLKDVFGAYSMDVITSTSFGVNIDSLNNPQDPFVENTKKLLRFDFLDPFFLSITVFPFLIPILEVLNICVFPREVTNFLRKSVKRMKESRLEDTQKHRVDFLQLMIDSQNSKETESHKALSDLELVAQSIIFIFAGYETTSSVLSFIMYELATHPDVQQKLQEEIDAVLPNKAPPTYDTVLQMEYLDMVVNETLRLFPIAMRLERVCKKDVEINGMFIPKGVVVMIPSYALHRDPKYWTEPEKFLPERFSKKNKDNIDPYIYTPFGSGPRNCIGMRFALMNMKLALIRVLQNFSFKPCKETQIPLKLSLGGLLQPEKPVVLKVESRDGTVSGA
Chain of Cytochrome P450 2D6 (P10635 whole entry): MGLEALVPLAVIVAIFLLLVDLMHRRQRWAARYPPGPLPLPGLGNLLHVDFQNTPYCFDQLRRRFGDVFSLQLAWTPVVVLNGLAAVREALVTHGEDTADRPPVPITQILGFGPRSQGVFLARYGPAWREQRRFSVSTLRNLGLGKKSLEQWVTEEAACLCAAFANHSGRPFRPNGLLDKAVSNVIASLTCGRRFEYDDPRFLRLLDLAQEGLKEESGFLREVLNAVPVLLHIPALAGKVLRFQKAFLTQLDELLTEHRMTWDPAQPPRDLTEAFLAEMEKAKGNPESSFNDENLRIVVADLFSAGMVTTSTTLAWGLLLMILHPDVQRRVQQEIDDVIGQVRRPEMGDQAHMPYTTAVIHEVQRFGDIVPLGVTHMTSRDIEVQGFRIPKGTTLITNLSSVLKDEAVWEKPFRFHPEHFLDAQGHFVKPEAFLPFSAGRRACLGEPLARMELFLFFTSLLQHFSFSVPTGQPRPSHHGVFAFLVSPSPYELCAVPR
Chain of Cytochrome P450 2C19 (P33261 whole entry): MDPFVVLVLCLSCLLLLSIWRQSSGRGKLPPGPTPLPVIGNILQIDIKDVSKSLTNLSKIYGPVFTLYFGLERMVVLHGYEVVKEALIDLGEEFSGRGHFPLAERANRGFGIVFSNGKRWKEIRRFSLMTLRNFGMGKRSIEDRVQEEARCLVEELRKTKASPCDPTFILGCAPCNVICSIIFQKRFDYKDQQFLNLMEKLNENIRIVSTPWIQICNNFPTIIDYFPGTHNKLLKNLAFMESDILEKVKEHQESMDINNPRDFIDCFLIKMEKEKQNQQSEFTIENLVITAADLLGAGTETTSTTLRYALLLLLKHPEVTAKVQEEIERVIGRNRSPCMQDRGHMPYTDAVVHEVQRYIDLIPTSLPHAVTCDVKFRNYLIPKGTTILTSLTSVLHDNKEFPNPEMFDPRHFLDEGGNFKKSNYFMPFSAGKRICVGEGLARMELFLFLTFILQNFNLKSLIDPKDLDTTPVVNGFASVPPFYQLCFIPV
Chain of Cytochrome P450 2C9 (P11712 whole entry): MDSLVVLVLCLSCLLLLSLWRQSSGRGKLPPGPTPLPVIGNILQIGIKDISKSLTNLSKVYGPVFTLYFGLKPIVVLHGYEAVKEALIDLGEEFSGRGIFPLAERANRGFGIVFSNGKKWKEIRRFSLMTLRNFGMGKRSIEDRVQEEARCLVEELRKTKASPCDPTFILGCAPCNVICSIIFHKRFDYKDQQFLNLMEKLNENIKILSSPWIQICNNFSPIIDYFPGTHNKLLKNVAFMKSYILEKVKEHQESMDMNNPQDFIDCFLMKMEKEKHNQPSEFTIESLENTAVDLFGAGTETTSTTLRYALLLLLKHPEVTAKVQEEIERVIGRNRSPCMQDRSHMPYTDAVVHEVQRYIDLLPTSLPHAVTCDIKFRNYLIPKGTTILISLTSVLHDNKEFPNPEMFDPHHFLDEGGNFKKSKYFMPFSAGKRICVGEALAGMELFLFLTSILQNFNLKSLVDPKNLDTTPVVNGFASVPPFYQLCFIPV

Regarding `O=C(CNCC1(O)CCCCC1)N1CCc2ccccc2C1C1CCCCC1` (stereo unspecified), the inhibition in vivo at 100 mg/kg with Mus musculus was found to be 62%.

Take `O=C(CNCC1(O)CCCCC1)N1CCc2ccccc2[C@@H]1c1ccccc1`: the figures for the IC50 (in data set [1]; on Cytochrome P450 2D6) were 1 µM and less than 0.39 µM, respectively.

`CC(C)(O)CNCC(=O)N1CCc2ccccc2C1C1CCCCC1` (stereo unspecified) registered an inhibition in vivo at 100 mg/kg in the data set on Mus musculus of 7.7%. For the same compound, the IC50 in data set [1] worked out at 1.7 µM.

As to `CC[C@@H](O)CNCC(=O)N1CCc2ccccc2C1C1CCCCC1` (stereo partly specified), at CYP3A4 [2], the activity stood at 87%. The inhibition in vivo at 100 mg/kg in the data set with Mus musculus amounted to 19%. The figures for the IC50 (in data set [1]; at Cytochrome P450 2D6) were 1.5 µM and 1 µM, respectively. Further, the activity at 30 min at CYP3A4 [3] stood at 88%.

For the compound `CC[C@H](O)CNCC(=O)N1CCc2ccccc2C1C1CCCCC1` (stereo partly specified), the activity at CYP3A4 [2] came out at 81%. This compound also displayed an inhibition in vivo at 100 mg/kg in the data set with Mus musculus of 27%. For the same compound, the IC50 was 1.9 µM in data set [1] and less than 0.3 µM against Cytochrome P450 2D6. Besides, the activity at 30 min at CYP3A4 [3] was determined as 83%.

As for `C[C@@H](O)CNCC(=O)N1CCc2ccccc2C1C1CCCCC1` (stereo partly specified), the activity at CYP3A4 [2] is 92%. In addition, the inhibition in vivo at 100 mg/kg in the data set with Mus musculus worked out at 39%. Besides, the values for the IC50 (in data set [1]; on Cytochrome P450 2D6) were 2 µM and 1.1 µM, respectively. Besides, on CYP3A4 [3], the activity at 30 min amounted to 95%.

Regarding `C[C@H](O)CNCC(=O)N1CCc2ccccc2C1C1CCCCC1` (stereo partly specified), at CYP3A4 [2], the activity was determined as 96%. For the same compound, the inhibition in vivo at 100 mg/kg in the data set on Mus musculus was 0%. Further, the half-maximal inhibitory concentration (IC50) in [1] turned out to be 1.5 µM; at Cytochrome P450 2D6 it was 1.6 µM. Also, on CYP3A4 [3], the activity at 30 min was 91%.

As to `CC(C)(C)[C@@H](CO)NCC(=O)N1CCc2ccccc2C1C1CCCCC1` (stereo partly specified), the activity on CYP3A4 [2] amounted to 65%. The compound further had an inhibition in vivo at 100 mg/kg in the data set with Mus musculus of 40%. Further, the values for the IC50 (in [1]; on Cytochrome P450 2D6) were 1.4 µM and 0.068 µM, respectively. Moreover, the activity at 30 min on CYP3A4 [3] came to 33%.

Consider `CC(C)C[C@@H](CO)NCC(=O)N1CCc2ccccc2C1C1CCCCC1` (stereo partly specified), for which the activity at CYP3A4 [2] turned out to be 69%. At 100 mg/kg the inhibition in vivo in the data set with Mus musculus was 32%. Besides, the IC50 was 1.1 µM in [1] and 0.044 µM against Cytochrome P450 2D6. For the same compound, the activity at 30 min on CYP3A4 [3] turned out to be 46%.

With `C[C@@H](O)CNCC(=O)N1CCc2ccccc2[C@@H]1C1CCCCC1`, at CYP3A4 [2], the activity was found to be 105%. In addition, at 100 mg/kg the inhibition in vivo in the data set on Mus musculus was 55%. In addition, the 50% inhibitory concentration (IC50) in data set [1] came out at 1.7 µM; against Cytochrome P450 2D6 it was 1.4 µM. Also, the activity at 30 min at CYP3A4 [3] was 87%.

Turning to `C[C@@H](O)CNCC(=O)N1CCc2c(F)cccc2C1C1CCCCC1` (stereo partly specified), the activity on CYP3A4 [2] is 95%. Also, the concentration for half-maximal inhibition (IC50) in data set [1] is 1.2 µM; on Cytochrome P450 2D6, less than 0.39 µM. Also, the activity at 30 min at CYP3A4 [3] came out at 49%.

For the compound `COc1cccc2c1CCN(C(=O)CNC[C@@H](C)O)C2C1CCCCC1` (stereo partly specified), at CYP3A4 [2], the activity was found to be 107%. For the same compound, the IC50 was 2 µM in data set [1] and less than 0.78 µM at Cytochrome P450 2D6. The activity at 30 min at CYP3A4 [3] was found to be 63%.

Regarding `C[C@@H](O)CNCC(=O)N1CCc2cc(F)ccc2C1C1CCCCC1` (stereo partly specified), the activity at CYP3A4 [2] was found to be 92%. Also, the IC50 (in data set [1]; on Cytochrome P450 2D6) was 1.6 µM each time. Besides, the activity at 30 min at CYP3A4 [3] was 91%.

Take `Cc1ccc2c(c1)CCN(C(=O)CNC[C@@H](C)O)C2C1CCCCC1` (stereo partly specified): the IC50 in data set [1] came out at 2.4 µM.

Regarding `COc1ccc2c(c1)CCN(C(=O)CNC[C@@H](C)O)C2C1CCCCC1` (stereo partly specified), the activity at CYP3A4 [2] is 93%. Besides, the IC50 is 1.9 µM in [1] and less than 0.78 µM at Cytochrome P450 2D6. Besides, the activity at 30 min on CYP3A4 [3] stood at 97%.

Consider `C[C@@H](O)CNCC(=O)N1CCc2cc(C#N)ccc2C1C1CCCCC1` (stereo partly specified), for which the IC50 in [1] turned out to be 3.1 µM.

As to `C[C@@H](O)CNCC(=O)N1CCc2cc(C(N)=O)ccc2C1C1CCCCC1` (stereo partly specified), in data set [1], the IC50 is more than 10 µM.

As to `C[C@@H](O)CNCC(=O)N1CCc2ccc(F)cc2C1C1CCCCC1` (stereo partly specified), the activity at CYP3A4 [2] stood at 109%. The IC50 in data set [1] was found to be 2.3 µM; against Cytochrome P450 2D6 it was 1.3 µM. Moreover, at CYP3A4 [3], the activity at 30 min turned out to be 80%.

With `Cc1ccc2c(c1)C(C1CCCCC1)N(C(=O)CNC[C@@H](C)O)CC2` (stereo partly specified), the IC50 in data set [1] amounted to 1.7 µM.

In the case of `CCc1ccc2c(c1)C(C1CCCCC1)N(C(=O)CNC[C@@H](C)O)CC2` (stereo partly specified), on CYP3A4 [2], the activity was determined as 85%. The values for the IC50 (in data set [1]; on Cytochrome P450 2D6) were 0.89 µM and 1.3 µM, respectively. Moreover, the activity at 30 min at CYP3A4 [3] is 65%.

For the compound `CC(C)c1ccc2c(c1)C(C1CCCCC1)N(C(=O)CNC[C@@H](C)O)CC2` (stereo partly specified), on CYP3A4 [2], the activity amounted to 88%. For the same compound, the IC50 came to 1.3 µM in data set [1] and 1.9 µM against Cytochrome P450 2D6. On CYP3A4 [3], the activity at 30 min came to 43%.

`COc1ccc2c(c1)C(C1CCCCC1)N(C(=O)CNC[C@@H](C)O)CC2` (stereo partly specified): the activity at CYP3A4 [2] worked out at 97%. The IC50 stood at 1.6 µM in data set [1] and 3.7 µM at Cytochrome P450 2D6. Further, on CYP3A4 [3], the activity at 30 min is 83%.

As to `C[C@@H](O)CNCC(=O)N1CCc2ccc(C#N)cc2C1C1CCCCC1` (stereo partly specified), the IC50 in [1] was found to be 2.6 µM.

For the compound `C[C@@H](O)CNCC(=O)N1CCc2cccc(F)c2C1C1CCCCC1` (stereo partly specified), the IC50 in [1] came out at 2.5 µM.

In the case of `COc1cccc2c1C(C1CCCCC1)N(C(=O)CNC[C@@H](C)O)CC2` (stereo partly specified), at CYP3A4 [2], the activity was 85%. The results for the IC50 (in [1]; against Cytochrome P450 2D6) were 1.4 µM and 30.2 µM, respectively. Further, the activity at 30 min on CYP3A4 [3] was determined as 58%.

Consider `C[C@@H](O)CNCC(=O)N1CCc2ccccc2[C@@H]1c1ccccc1`, for which, at CYP3A4 [2], the activity is 98%. Also, the IC50 came to 2.4 µM in [1] and 2.2 µM against Cytochrome P450 2D6. For the same compound, the activity at 30 min on CYP3A4 [3] was 94%.

Regarding `C[C@@H](O)CNCC(=O)N1CCc2cccc(F)c2C1c1ccccc1` (stereo partly specified), the activity on CYP3A4 [2] came to 103%. In addition, the half-inhibitory concentration (IC50) in data set [1] was 1 µM; at Cytochrome P450 2D6, 1.3 µM. Further, at CYP3A4 [3], the activity at 30 min came to 95%.

As to `Cc1cccc2c1C(c1ccccc1)N(C(=O)CNC[C@@H](C)O)CC2` (stereo partly specified), the activity on CYP3A4 [2] turned out to be 100%. The IC50 in [1] worked out at 1.3 µM; against Cytochrome P450 2D6, 5.6 µM. Also, on CYP3A4 [3], the activity at 30 min amounted to 89%.

Consider `COc1cccc2c1[C@H](c1ccccc1)N(C(=O)CNC[C@@H](C)O)CC2`, for which the activity at CYP3A4 [2] came to 94%. Also, the CLint scaled in [4] came to 45.9 mL/min/kg. In addition, the IC50 was more than 10 µM in data set [5], 1.4 µM in data set [1], more than 50 µM against Cytochrome P450 2C19 and more than 50 µM at Cytochrome P450 2C9. Besides, testing at 100 mg/kg in the data set on Mus musculus gave an inhibition in vivo of 77%. In addition, at CYP3A4 [3], the activity at 30 min is 90%. Besides, in the data set on Rattus norvegicus, the ED50 came out at 2.8 mg/kg.

Turning to `COc1cccc2c1[C@@H](c1ccccc1)N(C(=O)CNC[C@@H](C)O)CC2`, on CYP3A4 [2], the activity turned out to be 110%. The IC50 in [1] amounted to 3.3 µM. At CYP3A4 [3], the activity at 30 min came to 91%.

These data come from ChEMBL document CHEMBL3600316, “Discovery of an 8-methoxytetrahydroisoquinoline derivative as an orally active N-type calcium channel blocker for neuropathic pain without CYP inhibition liability” (Bioorg Med Chem, 2015).
